Data reported in PMC9340768 (Journal of Medicinal Chemistry, 2022).
≈ marks a conversion by molar mass, not a printed value. Starred links: 1 amine or outer side, 2 acyl side, 3 side chain; linkers in the order of their positions; H or OH if unused. Positions of bridges follow the written chain, without caps; N, C: chain ends. Non-standard residues stand in square brackets, D forms with d. Residues, ends and D or L forms follow the SMILES beside them. TATA = O=C(CC[*:1])N1CN(C(=O)CC[*:2])CN(C(=O)CC[*:3])C1; tBuAla = CC(C)(C)C[C@H](N)C(=O)O; Nle = CCCC[C@H](N)C(=O)O

Legend:
Nectin-4 = assay: Cross-species binding of the Nectin-4 Bicycle; parameters: species or system mouse, rat, monkey, and human
CD137 = assay: Cross-species binding of the CD137 Bicycle; parameters: species or system human and monkey
[1] = test system: human PBMCs cocultured with HT1376; assay: PBMC/HT1376 coculture cytokine secretion assay; type: cell-based; conditions: anti-CD3 stimulated PBMCs with HT1376
How it was run: (§1)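 Frozen healthy-donor human PBMCs were thawed, washed in PBS with benzonase and resuspended in RPMI with 10% heat-inactivated FBS, HEPES and glutamine. PBMCs (1 × 10^6/mL) were plated with tumor cells (1 × 10^5/mL) at 10:1, stimulated with soluble anti-CD3 OKT3 (100 ng/mL), and given diluted test compound. Incubation was 2 days at 37 °C, 5% CO2. Supernatant IFNγ and IL-2 were measured by Luminex; four-parameter fit, n = 3.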

[2] = Pharmacokinetics in Sprague-Dawley rats; conditions: rat, in vivo, iv, 2 mg/kg, SD rats, 2 mg/kg IV bolus; for clearance: CL (mL/min/kg); for half-life: t½ (h), terminal half-life
CT26-Nectin-4 tumors = assay: CT26-Nectin-4 syngeneic tumor model; type: in vivo, Balb/c mice; conditions: 1 and 5 mg/kg QD IP
[3] = test system: human PBMCs cocultured with MC38-Nectin-4; assay: PBMC/MC38-Nectin-4 coculture cytokine secretion assay; type: cell-based; conditions: anti-CD3 stimulated; IFNγ after 48 h
How it was run: as §1

MC38-Nectin-4 tumors = assay: CIVO intratumoral microdosing pharmacodynamics; type: in vivo, huCD137 C57Bl/6 mice; conditions: 1.85 μM microdose, 24 h, IHC; compared to vehicle or MMAE injection sites
How it was run: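 C57BL/6J-hCD137 mice bearing subcutaneous MC38-Nectin-4 tumors (around 860 mm3; three mice) were anesthetized and microdosed transcutaneously with the CIVO device. Each 2 μL injection held vehicle (25 mM histidine, 10% sucrose pH 7), 120 μM MMAE or 1.85 μM test compound, plus fluorescent tracking microspheres. Tumors were taken 24 h later, formalin-fixed, paraffin-embedded and stained by fluorescent IHC for CD8, GzB and DAPI. CD8+/GzB+ cells were normalized to total CD8+ cells; one-way ANOVA with Dunnett's post-test.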

Thermodynamic solubility = type: physicochemical; conditions: pH 7.4

Q: Which “species cross-reactivity of binding to Nectin-4” value (Nectin-4) does the source give for `CSCC[C@@H]1NC(=O)[C@@H]2CSCCC(=O)N3CN(CN(C3)C(=O)CCSC[C@H](N)C(=O)N3CCC[C@H]3C(=O)N[C@@H](Cc3cccc4ccccc34)C(=O)N[C@H](CC(=O)O)C(=O)N2)C(=O)CCSC[C@@H](C(N)=O)NC(=O)[C@H](Cc2c[nH]c3ccccc23)NC(=O)[C@@H]2C[C@@H](O)CN2C(=O)[C@@H]2CCCN2C(=O)[C@H]([C@@H](C)O)NC(=O)[C@H](CO)NC(=O)[C@H](Cc2c[nH]c3ccccc23)NC(=O)[C@H](CC(=O)O)NC(=O)[C@H](CCCCNC(=N)N)NC1=O` [BCY8116] here?
A: binds to mouse, rat, monkey, and human Nectin-4

Q: With `CCCC[C@@H]1NC(=O)[C@H](Cc2ccc(O)cc2)NC(=O)[C@@H]2CCCN2C(=O)[C@H](CC(=O)O)NC(=O)[C@H](C)NC(=O)[C@H](Cc2ccccc2)NC(=O)[C@@H]2CSCCC(=O)N3CN(CN(C3)C(=O)CCSC[C@@H](C(=O)N[C@@H](C)C(N)=O)NC1=O)C(=O)CCSC[C@H](NC(C)=O)C(=O)N[C@@H](CC(C)(C)C)C(=O)N1CCC[C@H]1C(=O)N[C@@H](CCC(=O)O)C(=O)N[C@H](CCCCN)C(=O)N1CCC[C@H]1C(=O)N[C@@H](Cc1ccc(O)cc1)C(=O)N2` [BCY8928] (Ac-C[tBuAla]PE[dK]PYCFADPY[Nle]CA-NH2; linker 1-8-15 via TATA) as the molecule, how does the “species cross-reactivity of binding to CD137” value (CD137) read?
A: binds only to human and monkey CD137

Q: With `CCCC[C@@H]1NC(=O)[C@H](Cc2ccc(O)cc2)NC(=O)[C@@H]2CCCN2C(=O)[C@H](CC(=O)O)NC(=O)[C@H](C)NC(=O)[C@H](Cc2ccccc2)NC(=O)[C@@H]2CSCCC(=O)N3CN(CN(C3)C(=O)CCSC[C@@H](C(=O)N[C@@H](C)C(N)=O)NC1=O)C(=O)CCSC[C@H](NC(C)=O)C(=O)N[C@@H](CC(C)(C)C)C(=O)N1CCC[C@H]1C(=O)N[C@@H](CCC(=O)O)C(=O)N[C@H](CCCCNC(=O)CCc1cn(CCOCCOCCOCCOCCOCCC(=O)N[C@H]3CSCCC(=O)N4CN5CN(C4)C(=O)CCSC[C@H](NC(=O)[C@@H](CC(=O)O)NC(=O)[C@H](Cc4cccc6ccccc46)NC(=O)[C@@H]4CCCN4C3=O)C(=O)N[C@@H](CCSC)C(=O)N[C@@H](CCCCNC(=N)N)C(=O)N[C@@H](CC(=O)O)C(=O)N[C@@H](Cc3c[nH]c4ccccc34)C(=O)N[C@@H](CO)C(=O)N[C@@H]([C@@H](C)O)C(=O)N3CCC[C@H]3C(=O)N3C[C@H](O)C[C@H]3C(=O)N[C@@H](Cc3c[nH]c4ccccc34)C(=O)N[C@H](C(N)=O)CSCCC5=O)nn1)C(=O)N1CCC[C@H]1C(=O)N[C@@H](Cc1ccc(O)cc1)C(=O)N2` [BCY10572] as the molecule, how does the “secretion of proinflammatory cytokines IFNγ and IL-2” value [1] read?
A: dose-dependent increase

Q: What about the clearance [2] of the same molecule?
A: 18 mL/min/kg

Q: What about the antitumor activity (CT26-Nectin-4 tumors; huCD137-Balb/c mice) of the same molecule?
A: Potent antitumor activity

Q: And the antitumor activity (CT26-Nectin-4 tumors; wt Balb/c mice)?
A: no BCY10572 antitumor activity

Q: What does the source list for `CCCC[C@@H]1NC(=O)[C@H](Cc2ccc(O)cc2)NC(=O)[C@@H]2CCCN2C(=O)[C@H](CC(=O)O)NC(=O)[C@H](C)NC(=O)[C@H](Cc2ccccc2)NC(=O)[C@@H]2CSCCC(=O)N3CN(CN(C3)C(=O)CCSC[C@@H](C(=O)N[C@@H](C)C(N)=O)NC1=O)C(=O)CCSC[C@H](NC(=O)[C@H](C)NC(C)=O)C(=O)N[C@@H]([C@@H](C)CC)C(=O)N[C@@H](CCC(=O)O)C(=O)N[C@@H](CCC(=O)O)C(=O)N[C@H](CCCCNC(=O)CCc1cn(CCOCCOCCOCCN(CCOCCOCCOCCC(=O)N[C@H]3CSCCC(=O)N4CN5CN(C4)C(=O)CCSC[C@H](NC(=O)[C@@H](CC(=O)O)NC(=O)[C@H](Cc4cccc6ccccc46)NC(=O)[C@@H]4CCCN4C3=O)C(=O)N[C@@H](CCSC)C(=O)N[C@@H](CCCCNC(=N)N)C(=O)N[C@@H](CC(=O)O)C(=O)N[C@@H](Cc3c[nH]c4ccccc34)C(=O)N[C@@H](CO)C(=O)N[C@@H]([C@@H](C)O)C(=O)N3CCC[C@H]3C(=O)N3C[C@H](O)C[C@H]3C(=O)N[C@@H](Cc3c[nH]c4ccccc34)C(=O)N[C@H](C(N)=O)CSCCC5=O)CCOCCOCCOCCn3cc(CCC(=O)NCCCC[C@H]4NC(=O)[C@H](CCC(=O)O)NC(=O)[C@H](CCC(=O)O)NC(=O)[C@H]([C@@H](C)CC)NC(=O)[C@@H](NC(=O)[C@H](C)NC(C)=O)CSCCC(=O)N5CN6CN(C5)C(=O)CCSC[C@H](NC(=O)[C@H](Cc5ccc(O)cc5)NC(=O)[C@H](CCC(N)=O)NC4=O)C(=O)N[C@@H](Cc4ccccc4)C(=O)N[C@@H](C)C(=O)N[C@@H](CC(=O)O)C(=O)N4CCC[C@H]4C(=O)N[C@@H](Cc4ccc(O)cc4)C(=O)N[C@@H](CCCC)C(=O)N[C@H](C(=O)N[C@@H](C)C(N)=O)CSCCC6=O)nn3)nn1)C(=O)N[C@@H](CCC(N)=O)C(=O)N[C@@H](Cc1ccc(O)cc1)C(=O)N2` [BCY11864]?
A: secretion of proinflammatory cytokines IFNγ and IL-2 [1]: dose-dependent increase; functional activity in PBMCs cocultured with MC38-Nectin-4 [3]: functionally active; half-life [2]: 0.95 h; proportion of CD8+/GzB+ double positive cells of total CD8+ cells (MC38-Nectin-4 tumors): increase

Q: For `CCCC[C@@H]1NC(=O)[C@H](Cc2ccc(O)cc2)NC(=O)[C@@H]2CCCN2C(=O)[C@H](CC(=O)O)NC(=O)[C@H](C)NC(=O)[C@H](Cc2ccccc2)NC(=O)[C@@H]2CSCCC(=O)N3CN(CN(C3)C(=O)CCSC[C@@H](C(N)=O)NC1=O)C(=O)CCSCCC(=O)N[C@@H](CC(C)(C)C)C(=O)N1CCC[C@H]1C(=O)N[C@@H](CCC(=O)O)C(=O)N[C@H](CCCCNC(=O)CCc1cn(CCOCCOCCOCCN(CCOCCOCCOCCC(=O)N[C@H]3CSCCC(=O)N4CN5CN(C4)C(=O)CCSC[C@H](NC(=O)[C@@H](CC(=O)O)NC(=O)[C@H](Cc4cccc6ccccc46)NC(=O)[C@@H]4CCCN4C3=O)C(=O)N[C@@H](CCSC)C(=O)N[C@@H](CCCCNC(=N)N)C(=O)N[C@@H](CC(=O)O)C(=O)N[C@@H](Cc3c[nH]c4ccccc34)C(=O)N[C@@H](CO)C(=O)N[C@@H]([C@@H](C)O)C(=O)N3CCC[C@H]3C(=O)N3C[C@H](O)C[C@H]3C(=O)N[C@@H](Cc3c[nH]c4ccccc34)C(=O)N[C@H](C(N)=O)CSCCC5=O)CCOCCOCCOCCn3cc(CCC(=O)NCCCC[C@H]4NC(=O)[C@H](CCC(=O)O)NC(=O)[C@@H]5CCCN5C(=O)[C@H](CC(C)(C)C)NC(=O)CCSCCC(=O)N5CN6CN(C5)C(=O)CCSC[C@H](NC(=O)[C@H](Cc5ccc(O)cc5)NC(=O)[C@@H]5CCCN5C4=O)C(=O)N[C@@H](Cc4ccccc4)C(=O)N[C@@H](C)C(=O)N[C@@H](CC(=O)O)C(=O)N4CCC[C@H]4C(=O)N[C@@H](Cc4ccc(O)cc4)C(=O)N[C@@H](CCCC)C(=O)N[C@H](C(N)=O)CSCCC6=O)nn3)nn1)C(=O)N1CCC[C@H]1C(=O)N[C@@H](Cc1ccc(O)cc1)C(=O)N2` [BCY12587], which “secretion of proinflammatory cytokines IFNγ and IL-2” value [1] is on record?
A: dose-dependent increase

Q: And the solubility thermodynamic (Thermodynamic solubility)?
A: 3100 µg/mL (≈ 446 µM)

Q: What about the clearance [2] of the same molecule?
A: 4.5 mL/min/kg

Q: What about the half-life [2] of the same molecule?
A: 17 h
